Reference: article PMC5091360 (Science Advances, 2016)

Columns and labels:
[1] = system: HUVECs; experiment: endothelial tube formation in Matrigel; type: cell-based, human; conditions: peptide 500 μg/ml in Matrigel
Procedure, shortened: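 HUVECs (1.5 × 10^4 per well) plated on Matrigel containing 1% DMSO, with or without peptide (500 μg/ml) in the gel. Cells kept in RPMI 1640 with VEGF-A (30 ng/ml) or VEGF-C (100 ng/ml). Tubes counted per field at 4× by bright-field microscopy. Triplicate wells; two independent experiments; Student's t test.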

[2] = system: IgD2-3 domains from human VEGFR-3; experiment: phage PCAIWF binding to recombinant VEGFR-3 IgD2-3; conditions: peptide 100 μg/ml; FLISA, duplicate wells
[3] = system: IgD2 domain from human VEGFR-3; experiment: phage PCAIWF binding to recombinant VEGFR-3 IgD2; conditions: peptide 100 μg/ml; FLISA, duplicate wells
[4] = system: ERK1/2 pathway in lymphatic endothelial cells (LECs); experiment: ERK1/2 phosphorylation in lymphatic endothelial cells; type: cell-based, human; conditions: 10 min, 37°C
Procedure, shortened: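 Human dermal lymphatic microvascular endothelial cells were cultured overnight in EBM2 with 2% FBS, then starved 18 h in EBM2 with 0.2% BSA. They were stimulated with VEGF-A, VEGF-C or FGF-1, with or without test peptide or scrambled peptide (30 μg/ml). Lysates were immunoblotted for total and phospho-ERK1/2 using infrared-dye secondaries, and the phospho/total intensity ratio was taken. Two experiments were run; ANOVA with Tukey.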

[5] = system: VEGF family; conditions: cited from earlier work
[6] = clinical studies; cited from earlier work
[7] = system: human VEGFR-3; experiment: phage binding assay, immobilized human VEGFR-3; conditions: 10^8 TU in 50 μl PBS, 2 hours, room temperature; control insertless phage Fd; colony count or phage-FLISA; triplicate plating
[8] = system: VEGFR-1; experiment: phage binding assay, immobilized VEGFR-1; conditions: 10^8 TU in 50 μl PBS, 2 hours, room temperature; triplicate plating
[9] = system: VEGFR-2; experiment: phage binding assay, immobilized VEGFR-2; conditions: 10^8 TU in 50 μl PBS, 2 hours, room temperature; triplicate plating
[10] = system: mouse VEGFR-3; experiment: phage binding assay, immobilized mouse VEGFR-3; conditions: 10^8 TU in 50 μl PBS, 2 hours, room temperature; control insertless phage Fd; colony count or phage-FLISA; triplicate plating
[11] = system: NRP-1; experiment: phage binding assay, immobilized NRP-1; conditions: 10^8 TU in 50 μl PBS, 2 hours, room temperature; triplicate plating
[12] = system: NRP-2; experiment: phage binding assay, immobilized NRP-2; conditions: 10^8 TU in 50 μl PBS, 2 hours, room temperature; triplicate plating
[13] = system: human VEGFR-1; experiment: FLISA binding assay, NRP-1 to VEGFR-1; conditions: human NRP-1, FLISA
Procedure, shortened: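 Human VEGFR-1 extracellular domain coated at 200 ng per well in PBS overnight at 4°C, then blocked with Odyssey blocking buffer. Wells incubated with NRP-1 or NRP-2 in PBS with 10% (v/v) DMSO and 10% blocking buffer, with or without peptide (100 μg/ml). Bound NRP detected with goat anti-NRP-1 or anti-NRP-2 serum (1:100), then IRDye 680LT anti-goat, by infrared scanning. Duplicate wells; ANOVA with Tukey.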

[14] = biological target: VEGFR-1; conditions: read-out: Kd, NRP-1 to VEGFR-1; cited from earlier work
[15] = system: PDGFR-β; conditions: such as in the case of sunitinib and PDGFR-β; cited from earlier work
[16] = biological target: T1, rat NRP-2 (rat, UniProt O35276); experiment: ELISA
T1 sequence: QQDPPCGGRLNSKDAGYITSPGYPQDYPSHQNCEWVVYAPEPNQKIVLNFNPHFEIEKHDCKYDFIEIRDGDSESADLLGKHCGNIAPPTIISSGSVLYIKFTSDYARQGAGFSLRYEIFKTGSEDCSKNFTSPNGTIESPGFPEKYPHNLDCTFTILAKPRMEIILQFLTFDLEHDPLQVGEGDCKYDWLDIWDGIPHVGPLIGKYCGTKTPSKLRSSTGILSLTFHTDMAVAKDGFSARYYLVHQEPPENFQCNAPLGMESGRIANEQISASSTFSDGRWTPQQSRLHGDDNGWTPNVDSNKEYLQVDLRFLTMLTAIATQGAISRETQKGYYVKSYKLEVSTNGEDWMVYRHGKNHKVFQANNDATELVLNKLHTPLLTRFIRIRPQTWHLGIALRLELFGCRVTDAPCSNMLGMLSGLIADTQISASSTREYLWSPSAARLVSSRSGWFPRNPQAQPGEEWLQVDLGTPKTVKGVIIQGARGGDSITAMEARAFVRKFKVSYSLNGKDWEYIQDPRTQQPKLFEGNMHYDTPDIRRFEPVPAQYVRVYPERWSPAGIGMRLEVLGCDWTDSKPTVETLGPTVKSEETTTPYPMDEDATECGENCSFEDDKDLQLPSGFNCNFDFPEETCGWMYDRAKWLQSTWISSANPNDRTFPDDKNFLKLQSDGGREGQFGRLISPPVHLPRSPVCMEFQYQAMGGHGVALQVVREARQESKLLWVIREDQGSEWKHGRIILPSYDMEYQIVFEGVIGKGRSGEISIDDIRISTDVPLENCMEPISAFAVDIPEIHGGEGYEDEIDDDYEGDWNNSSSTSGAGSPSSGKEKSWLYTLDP

[17] = biological target: T2, VEGFR-3 (Mus musculus, UniProt P35917); experiment: competition assay, binding of phage PCAIWF to immobilized VEGFR-3; conditions: VEGF-A or VEGF-C (10 ng/ml); triplicate plating
T2 sequence (P35917 25-770): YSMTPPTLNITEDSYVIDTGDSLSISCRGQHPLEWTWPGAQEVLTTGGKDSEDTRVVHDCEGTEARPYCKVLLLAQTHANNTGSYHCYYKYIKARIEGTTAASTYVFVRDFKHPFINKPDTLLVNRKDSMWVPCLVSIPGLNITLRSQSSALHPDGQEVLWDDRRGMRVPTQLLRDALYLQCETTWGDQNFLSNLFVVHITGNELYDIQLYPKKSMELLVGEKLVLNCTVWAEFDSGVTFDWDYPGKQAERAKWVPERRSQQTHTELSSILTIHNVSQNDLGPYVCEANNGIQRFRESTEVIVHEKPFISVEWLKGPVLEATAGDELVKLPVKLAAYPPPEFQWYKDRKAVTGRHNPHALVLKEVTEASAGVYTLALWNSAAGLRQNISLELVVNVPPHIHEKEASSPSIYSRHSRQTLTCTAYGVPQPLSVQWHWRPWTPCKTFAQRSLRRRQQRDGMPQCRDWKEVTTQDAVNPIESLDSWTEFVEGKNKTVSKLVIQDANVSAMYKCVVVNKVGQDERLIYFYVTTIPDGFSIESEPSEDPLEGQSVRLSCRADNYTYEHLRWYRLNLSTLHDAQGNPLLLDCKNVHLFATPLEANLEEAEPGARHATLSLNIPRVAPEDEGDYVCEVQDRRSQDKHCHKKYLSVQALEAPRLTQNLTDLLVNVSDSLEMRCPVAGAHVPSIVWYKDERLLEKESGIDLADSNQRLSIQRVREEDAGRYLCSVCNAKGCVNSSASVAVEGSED

[18] = biological target: T2, VEGFR-3; experiment: competition assay, binding of phage WVCSGG to immobilized VEGFR-3; conditions: VEGF-C or VEGF-A in competition
[19] = system: IgD2 domain from human VEGFR-3; experiment: VEGF-C binding to recombinant VEGFR-3 IgD2; conditions: FLISA, no peptide, duplicate wells
[20] = system: IgD2-3 domains from human VEGFR-3; experiment: VEGF-C binding to recombinant VEGFR-3 IgD2-3; conditions: FLISA, no peptide, duplicate wells

IFCAPW
inhibition of tube formation, VEGF-A stimulated (in words) ([1]; VEGF-A 30 ng/ml): not by the control scramble peptide | inhibition of tube formation, VEGF-C stimulated (in words) ([1]; VEGF-C 100 ng/ml): not by the control scramble peptide | inhibition of phage PCAIWF binding to IgD2-3 by synthetic peptide [2]: not by the control peptide | inhibition of phage PCAIWF binding to IgD2 by synthetic peptide [3]: not by the control peptide | effect on FGF-1 induced phosphorylation of ERK1/2 ([4]; FGF-1 100 ng/ml, peptide 30 μg/ml): no effect on this downstream signaling event | effect on VEGF-A induced phosphorylation of ERK1/2 ([4]; VEGF-A 100 ng/ml, peptide 30 μg/ml): no effect on this downstream signaling event | effect on VEGF-C induced phosphorylation of ERK1/2 ([4]; VEGF-C 100 ng/ml, peptide 30 μg/ml): no effect on this downstream signaling event

aflibercept: ligand-binding domain of VEGFR-1 fused to an Ig constant region
VEGF family members targeted [5]: will target multiple members of the VEGF family (VEGF-A, VEGF-B, and PlGF) but will miss others (VEGF-C and VEGF-D) | clinical efficacy in ophthalmology [6]: better efficacy compared to bevacizumab and ranibizumab

PCAIWF [phage PCAIWF]
phage binding to human VEGFR-3 [7]: both phages bound to mouse and human VEGFR-3 | phage binding to VEGFR-1 [8]: not to the other receptors, VEGFR-1 and VEGFR-2 | phage binding to VEGFR-2 [9]: not to the other receptors, VEGFR-1 and VEGFR-2 | phage binding to mouse VEGFR-3 [10]: both phages bound to mouse and human VEGFR-3 | phage binding to NRP-1 [11]: not to the other receptors, VEGFR-1 and VEGFR-2 (Fig. 1, C and D), including the two other non-RTKs, NRP-1 and NRP-2 | phage binding to NRP-2 [12]: not to the other receptors, VEGFR-1 and VEGFR-2 (Fig. 1, C and D), including the two other non-RTKs, NRP-1 and NRP-2

NRP-1: neuropilin-1, co-receptor for VEGF
NRP-1 binding to VEGFR-1 [13]: strong interaction | Kd [14]: ~1.8 nM

CCN(CC)CCNC(=O)c1c(C)[nH]c(/C=C2\C(=O)Nc3ccc(F)cc32)c1C [sunitinib]
side effects [15]: cardiotoxicity

B1: human VEGFR-1 extracellular domain (Fc fusion) (Fc fusion)
chain: SKLKDPELSLKGTQHIMQAGQTLHLQCRGEAAHKWSLPEMVSKESERLSITKSACGRNGKQFCSTLTLNTAQANHTGFYSCKYLAVPTSKKKETESAIYIFISDTGRPFVEMYSEIPEIIHMTEGRELVIPCRVTSPNITVTLKKFPLDTLIPDGKRIIWDSRKGFIISNATYKEIGLLTCEATVNGHLYKTNYLTHRQTNTIIDVQISTPRPVKLLRGHTLVLNCTATTPLNTRVQMTWSYPDEKNKRASVRRRIDQSNSHANIFYSVLTIDKMQNKDKGLYTCRVRSGPSFKSVNTSVHIYDKAFITVKHRKQQVLETVAGKRSYRLSMKVKAFPSPEVVWLKDGLPATEKSARYLTRGYSLIIKDVTEEDAGNYTILLSIKQSNVFKNLTATLIVNVKPQIYEKAVSSFPDPALYPLGSRQILTCTAYGIPQPTIKWFWHPCNHNHSEARCDFCSNNEESFILDADSNMGNRIESITQRMAIIEGKNKMASTLVVADSRISGIYICIASNKVGTVGRNISFYITDVPNGFHVNLEKMPTEGEDLKLSCTVNKFLYRDVTWILLRTVNNRTMHYSISKQKMAITKEHSITLNLTIMNVSLQDSGTYACRARNVYTGEEILQKKEITIRDQEAPYLLRNLSDHTVAISSSTTLDCHANGVPEPQITWFKNNHKIQQEPGIILGPGSSTLFIERVTEEDEGVYHCKATNQKGSVESSAYLTVQGTSDKSNLE
binding result [16]: binds

B2: VEGF-C: VEGF family member, recombinant human ligand (protein)
chain: AHYNTEILKSIDNEWRKTQCMPREVCIDVGKEFGVATNTFFKPPCVSVYRCGGCCNSEGLQCMNTSTSYLSKTLFEITVPLSQGPKPVTISFANHTSCRCMSKLDVYRQVHSIIRR
inhibition of phage PCAIWF binding to VEGFR-3 by growth factor [17]: Only VEGF-C prevents the binding of phage PCAIWF to the receptor (Fig. 2A) in a dose-dependent manner | inhibition of phage WVCSGG binding to VEGFR-3 by growth factor [18]: binding of phage WVCSGG to VEGFR-3 is also inhibited by VEGF-C | VEGF-C binding to IgD2 [19]: binds to both recombinant ligand-binding domains IgD2 | phosphorylation of ERK1/2 upon growth factor stimulation ([4]; growth factor 100 ng/ml, 1% DMSO, heparin 10 U/ml): phosphorylation of ERK1/2 increases | VEGF-C binding to IgD2-3 [20]: binds to both recombinant ligand-binding domains IgD2 (Fig. 2F) and IgD2-3
